The source of these data is ChEMBL document CHEMBL1165962, “Rearranged diterpenoids from the biotransformation of ent-trachyloban-18-oic acid by Rhizopus arrhizus” (J Nat Prod, 2010).

One assay has as its target Bcl-2-like protein 1 (Homo sapiens, UniProt Q07817). The assay is described as follows: Displacement of fluorescently-tagged BH3 peptide from Bcl-XL by fluorimetric assay. In a few lines: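 Fluorescence-polarization competition assay in which test compound displaces a fluorescent-tagged Bak BH3-domain peptide from Bcl-xL. Unlabeled Bak(BH3) peptide served as the positive control. Output was percent inhibition of labeled-peptide binding, or IC50 as the concentration giving 50% inhibition.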

Assay [1] has as its system KB. In words: Cytotoxicity against human KB cells. In kind it is functional, cell-based. In a few lines: (§1)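 Growth inhibition measured by a previously published method in KB (oral epidermoid carcinoma) and HCT-116 (human colon carcinoma) cells. Taxotere served as the reference compound. IC50 was reported.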
Assay [2] deals with HCT-116. The assay is described as follows: Cytotoxicity against human HCT116 cells. The format is functional, cell-based. In a few lines:
as §1

The subject of assay [3] is KB. The assay is described as follows: Cytotoxicity against human KB cells at 10 ug/mL. In kind it is functional, cell-based. In a few lines:
(§2)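 Single-concentration screen at 10 µg/mL in KB (oral epidermoid carcinoma) and HCT-116 (human colon carcinoma) cells, run by a previously published cytotoxicity method. Taxotere served as the reference.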

Assay [4] relates to HCT-116. The assay is described as follows: Cytotoxicity against human HCT116 cells at 10 ug/mL. In kind it is functional, cell-based. Summed up: as §2

Active and inactive are the calls of the source. The rule behind the calls is not given here.

Bcl-2-like protein 1, sequence (Q07817 whole entry): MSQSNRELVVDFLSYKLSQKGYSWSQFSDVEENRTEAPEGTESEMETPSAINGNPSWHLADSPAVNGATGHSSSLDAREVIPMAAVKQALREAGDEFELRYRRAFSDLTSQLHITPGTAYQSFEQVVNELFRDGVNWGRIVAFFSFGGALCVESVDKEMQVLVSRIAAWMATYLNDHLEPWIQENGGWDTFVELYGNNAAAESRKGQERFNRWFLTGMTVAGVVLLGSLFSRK

As for `CC1=C[C@]23CC[C@@H]4[C@](C)([C@H](O)CC[C@@]4(C)C(=O)O)[C@H]2[C@H]2[C@H](C3)[C@@H]12`, the IC50 entry on Bcl-2-like protein 1 is “Not Active”; in the assay on KB [1], above 31.6 µM; in the assay with HCT-116 [2] it was above 31.6 µM. Further, the inhibition result in the assay on KB [3] and in the assay with HCT-116 [4] was “inactive” each time.

`C[C@]12[C@H](O)CC[C@@](C)(C(=O)O)[C@@H]1CC[C@]13C[C@@H](C=C[C@@H]12)[C@@](C)(O)C3`: the IC50 result is “Not Active” at Bcl-2-like protein 1, above 29.9 µM in the assay with KB [1] and above 29.9 µM in the assay on HCT-116 [2]. The inhibition result with KB [3] and in the assay with HCT-116 [4] was “inactive” in each case.

Turning to `C[C@]12CCC[C@@](C)(C(=O)O)[C@@H]1CC[C@]13C[C@@H]4[C@H](C[C@H]12)[C@]4(C)C3`, the half-maximal inhibitory concentration (IC50) at Bcl-2-like protein 1 (read-out: IC50) worked out at 400 µM.

`CO[C@@]1(C)C[C@]23CC[C@@H]4[C@](C)([C@H](O)CC[C@@]4(C)C(=O)O)[C@H]2C=C[C@@H]1C3`: the IC50 entry on Bcl-2-like protein 1 is “Not Active”; in the assay with KB [1], above 28.7 µM; in the assay with HCT-116 [2] it was above 28.7 µM. Also, the inhibition entry in the assay on KB [3] and with HCT-116 [4] was “inactive” throughout.

With `C[C@]12CCC[C@@](C)(C(=O)O)[C@@H]1CC[C@]13C[C@@H]4[C@H](C[C@H]12)[C@]4(CO)C3`, the half-maximal inhibitory concentration (IC50) is 220 µM on Bcl-2-like protein 1 (read-out: IC50), above 31.4 µM with KB [1] and above 31.4 µM with HCT-116 [2]. Also, the inhibition result in the assay on KB [3] and in the assay with HCT-116 [4] was “inactive” throughout.

For `C[C@]12C[C@]34CC[C@@H]5[C@](C)([C@H](O)CC[C@@]5(C)C(=O)O)[C@@H]3C[C@H]1[C@H]2C4`, the 50% inhibitory concentration (IC50) entry was “Not Active” at Bcl-2-like protein 1, above 31.4 µM in the assay on KB [1] and above 31.4 µM with HCT-116 [2]. Also, the inhibition entry in the assay on KB [3] and in the assay with HCT-116 [4] was “inactive” in each case.

For `C[C@]12CCC[C@@](C)(C(=O)O)[C@@H]1CC[C@]13C[C@@H](C=C[C@@H]12)[C@@](C)(O)C3`, the figures for the IC50 at Bcl-2-like protein 1 (read-out: IC50), with KB [1] and with HCT-116 [2] were 380 µM, above 31.4 µM and above 31.4 µM, respectively. Moreover, the inhibition entry in the assay on KB [3] and in the assay with HCT-116 [4] was “inactive” throughout.

Turning to `CC(=O)O[C@@]12CO[C@@H]1C[C@H](O)[C@@]1(C)C(=O)[C@H](O)C3=C(C)[C@@H](OC(=O)[C@H](O)[C@@H](NC(=O)OC(C)(C)C)c4ccccc4)C[C@@](O)([C@@H](OC(=O)c4ccccc4)[C@H]21)C3(C)C` [DOCETAXEL], the concentration for half-maximal inhibition (IC50) in the assay on KB [1] was 0.00015 µM; in the assay with HCT-116 [2], 0.0012 µM.

Broadly, the IC50 is the concentration that inhibits the measured activity by half.
